Ecoli rRNA inh – reduced GFP signal of wild-type E. coli, primary screen, bacterial rRNA inhibitor project, GFP/RFP fluorescence, OD600, single point | GFP signal change (wild-type ribosome), % (test concentration not listed) | E. coli WT GFP vs humanized-ribosome RFP mutants, 24 h; hits give low values; DMSO median 0, no signal -100 | AID 720706, 2013 | actives 1.6% (n = 350,000);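 active = significant combined selectivity score with lowered wild-type GFP, culture density cut under 30%, mutant RFP and density less affected; inactive = any of these conditions unmet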
DENV2 CPE rescue – inhibitors of DENV2 cytopathic effect, primary screen, cell-based, plate reader, single concentration; DENV2-infected cells, cytopathic effect rescue; CPE inhibition, % at 9.99 µM; actives 1.7% (n = 350,000); in the data active = CPE inhibition above about 20%, passing the limit was not always enough; tested in BHK-21 cells
PfHsp90 yeast 2 – growth inhibition of PfHsp90-expressing yeast, primary screen, antimalarial PfHsp90 inhibitor project, S. cerevisiae, BacTiter-Glo luminescence, single point, set 2; inhibition, % at 9.4 µM; BacTiter-Glo ATP, 48 h; yeast lacking PDR1 and PDR3 efflux regulators; actives 0.32% (n = 310,000);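 active = every replicate shows inhibition above about 80%, whatever the replicate mean, limit read from the data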
S100A4 inh HTS – inhibitors of S100A4-myosin IIA peptide binding, primary screen, biochemical, fluorescence polarization, TAMRA-MyoIIA peptide | actives 0.14% (n = 360,000) | inhibition, % at 10.7 µM | AID 652163, 2013;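 active = mean inhibition of at least 70% across replicates, with every replicate also reaching that level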
Target sequence (P26447 whole entry, looked up): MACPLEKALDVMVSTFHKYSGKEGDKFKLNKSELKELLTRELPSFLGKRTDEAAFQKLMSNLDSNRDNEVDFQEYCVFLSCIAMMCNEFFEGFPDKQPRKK
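Material: human S100A4 monomer with TAMRA-labelled myosin IIA peptide; buffer or medium: HEPES pH 7.2 with CaCl2, KCl, NaCl, DTT, Triton; compound dosing: one concentration per compound; schedule: 5 min incubation before reading; benchmarks: neutral control DMSO, positive control TFP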
AF4-AF9 inh – inhibitors of AF4 peptide binding to AF9, primary screen, biochemical, AlphaScreen, biotin-AF4 peptide, FLAG-AF9, single point. Protein AF-9 (Homo sapiens), P42568. AID 651704, 2012. inhibition, % at 10 µM. actives 0.47% (n = 350,000);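 active = every replicate reaching a set inhibition limit, whatever the replicate mean, cut at about 25% in these data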
Target sequence (P42568 whole entry, looked up): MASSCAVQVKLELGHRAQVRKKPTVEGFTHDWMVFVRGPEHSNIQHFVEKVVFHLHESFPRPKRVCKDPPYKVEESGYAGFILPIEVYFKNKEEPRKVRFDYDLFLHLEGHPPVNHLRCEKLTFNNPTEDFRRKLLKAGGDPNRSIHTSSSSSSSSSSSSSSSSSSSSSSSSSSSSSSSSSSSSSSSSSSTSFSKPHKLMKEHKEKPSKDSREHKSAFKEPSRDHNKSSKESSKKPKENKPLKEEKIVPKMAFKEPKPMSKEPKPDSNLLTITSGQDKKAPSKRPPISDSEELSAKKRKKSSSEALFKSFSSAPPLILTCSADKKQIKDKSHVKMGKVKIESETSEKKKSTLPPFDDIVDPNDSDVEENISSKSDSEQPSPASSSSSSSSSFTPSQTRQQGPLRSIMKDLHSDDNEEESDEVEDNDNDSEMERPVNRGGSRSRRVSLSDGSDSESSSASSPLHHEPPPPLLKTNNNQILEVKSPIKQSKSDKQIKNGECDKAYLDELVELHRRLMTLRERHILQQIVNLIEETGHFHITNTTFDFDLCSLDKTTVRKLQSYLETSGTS
Cneo AK release – Cryptococcus neoformans cell lysis inducers, primary screen, AK release luminescence, single concentration | actives 0.2% (n = 360,000) | C. neoformans lysis, adenylate kinase release luminescence, 4 h; normalised: neutral wells 0, clomiphene wells 100 | lysis activity, % at 15 µM;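 active = mean lysis activity across replicates of at least 80%, whatever share of replicates individually reach that level; inactive = mean lysis activity below 80%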
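Material – Cryptococcus neoformans yeast cells · Quantity – 5 × 10^6 yeast cells/mL · Buffer or medium – YPD medium · Compound – single dose · Timing – 4 h static compound exposure, 37 °C, read 1 h post-reagent · Signal – adenylate kinase release luminescence · Read-out basis – lysis from increased AK signal · Benchmarks – Clomiphene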
Large screens that a line does not name were inactive; ! = a repeat was not active. A selection: hits, their analogues and other compounds. The true share with any hit is near 3.2%.

CCOc1ccc2nc(N3CCCCCC3)sc2c1	Ecoli rRNA inh -32
O=C(C[C@@H]1C[C@@H]2c3cc(NC(=O)Nc4ccc(C(F)(F)F)cc4)ccc3O[C@@H]2[C@@H](CO)O1)NCC1CC1	none (no result: PfHsp90 yeast 2)
CCOC(=O)C1CCN(C(=O)c2cccc(NC3=NC4CS(=O)(=O)CC4S3)c2)CC1 (configuration not stated)	none
CCCNC(=O)N1CC2(CCN(CC3CCCC3)CC2)c2c([nH]c3cc(OC)ccc23)[C@@H]1CO	DENV2 CPE rescue 30 (no result: PfHsp90 yeast 2, Cneo AK release)
C[C@@H]1CN([C@@H](C)CO)C(=O)c2cc(-c3cccnc3)cnc2O[C@@H]1CN(C)Cc1ccc(-c2ccccc2)cc1	DENV2 CPE rescue 37 (no result: PfHsp90 yeast 2)
C[C@H]1CN([C@@H](C)CO)C(=O)Cc2cc(NC(=O)Nc3ccc(F)cc3)ccc2O[C@H]1CN(C)C(=O)Nc1ccccc1	none (no result: PfHsp90 yeast 2)
COc1ccc(OC)c(-c2csc(NC(=O)COC(=O)C3(C)CC3(Cl)Cl)n2)c1 (configuration not stated)	Ecoli rRNA inh -21
COc1ccc(-n2nc(C#N)c(Cl)cc2=O)cc1	Ecoli rRNA inh -43 (no result: Cneo AK release)
C[C@@H]1CN([C@@H](C)CO)C(=O)c2cc(NC(=O)C3CCCCC3)ccc2O[C@@H](C)CCCCO[C@@H]1CN(C)C(=O)Nc1ccc(F)cc1	none (no result: PfHsp90 yeast 2)
C[C@@H]1CN([C@H](C)CO)C(=O)c2cc(NC(=O)CCC(F)(F)F)ccc2O[C@@H](C)CCCCO[C@H]1CN(C)C(=O)Nc1cccc2ccccc12	none (no result: PfHsp90 yeast 2, S100A4 inh HTS, AF4-AF9 inh)
C[C@@H]1C=C(C(=O)N2CCN(Cc3ccc4c(c3)OCO4)CC2)O[C@H](OCCCCO)C1	DENV2 CPE rescue 21
O=C1S/C(=C/c2ccc(N3CCOCC3)o2)C(=O)N1Cc1c(F)cccc1Cl	PfHsp90 yeast 2 95 (no result: Ecoli rRNA inh, DENV2 CPE rescue, S100A4 inh HTS, AF4-AF9 inh)
Cn1c2c(c3ccccc31)CCN1CCC[C@]21c1ccccc1	AF4-AF9 inh 26
C[C@H](CO)N1C[C@H](C)[C@H](CN(C)Cc2ccc(C(F)(F)F)cc2)Oc2c(NS(=O)(=O)c3ccccc3)cccc2C1=O	none (no result: PfHsp90 yeast 2)
Cc1noc(C)c1NC(=O)Nc1ccc2c(c1)C(=O)N([C@@H](C)CO)C[C@H](C)[C@H](CN(C)Cc1ccccc1)O2	DENV2 CPE rescue 23 (no result: PfHsp90 yeast 2)
COc1ccc(Oc2cc(NN3CCCCC3)c([N+](=O)[O-])cc2[N+](=O)[O-])cc1OC	DENV2 CPE rescue 38
CCCNC(=O)N1C[C@@H](C)[C@H](OC)CN(C)C(=O)c2ccc(NS(=O)(=O)CC(F)(F)F)cc2OC[C@@H]1C	none (no result: PfHsp90 yeast 2)
C/C=C/c1cnc2c(c1)C(=O)N([C@@H](C)CO)C[C@@H](C)[C@@H](CN(C)C(=O)C1CCCCC1)O2	Cneo AK release 105 (no result: PfHsp90 yeast 2)
COc1ccc2c3c([nH]c2c1)[C@H](CO)N(S(C)(=O)=O)CC31CCN(CC2CCOCC2)CC1	none (no result: PfHsp90 yeast 2, Cneo AK release)
C/C(=N\NC(=O)c1ccccc1)c1ccc2c(c1)OCO2	none (no result: Ecoli rRNA inh, DENV2 CPE rescue, S100A4 inh HTS, AF4-AF9 inh)
COc1ccc(NC(=O)N(C)C[C@H]2OCCCC[C@@H](C)Oc3ccc(NS(C)(=O)=O)cc3C(=O)N([C@H](C)CO)C[C@H]2C)cc1	DENV2 CPE rescue 95 (no result: PfHsp90 yeast 2)
Cn1c(SCC(=O)Nc2ccc(F)cc2)nnc1-c1cccnc1	DENV2 CPE rescue 21.9
CCNC(=O)[C@H]1N[C@H]2c3ccc(-c4cccc(C(=O)N(C)C)c4)c(=O)n3C[C@H]2[C@@H]1CO	S100A4 inh HTS 83 (no result: PfHsp90 yeast 2)
C/C=C/c1ccc([C@H]2[C@@H](CO)N(C(C)=O)C23CN(C(=O)NC2CCCC2)C3)cc1	none (no result: PfHsp90 yeast 2, Cneo AK release)
Cc1noc(C)c1NC(=O)Nc1ccc2c(c1)C(=O)N([C@H](C)CO)C[C@@H](C)[C@H](CN(C)Cc1ccc(Cl)c(Cl)c1)OCCCC[C@H](C)O2	DENV2 CPE rescue 23 (no result: PfHsp90 yeast 2)
COC(=O)C1=CN(Cc2ccc(F)cc2)C=C(C(=O)OC)C1c1cc(OC)c(OC)c(OC)c1	Ecoli rRNA inh -24
CCCN(C(=O)c1cccc(S(=O)(=O)N2CCN(Cc3ccccc3)CC2)c1)C1CCS(=O)(=O)C1 (configuration not stated)	none
O=C(Nc1ccccc1Cl)c1cnccn1	none (no result: Ecoli rRNA inh, DENV2 CPE rescue, S100A4 inh HTS, AF4-AF9 inh)
CC(C)NC(=O)Nc1ccc2c(c1)CC(=O)N([C@H](C)CO)C[C@@H](C)[C@H](CN(C)S(=O)(=O)c1cn(C)cn1)O2	none (no result: PfHsp90 yeast 2)
O=C(O)C/C(=C\c1ccc(N2CCOCC2)c([N+](=O)[O-])c1)c1nc2ccccc2s1	Ecoli rRNA inh -25
CCOc1cc(N2CCOCC2)c(OCC)cc1NC(=O)CN1CCC(Cc2ccccc2)CC1	AF4-AF9 inh 29 (no result: Cneo AK release)
Cc1noc(C)c1COc1ccc(C(=O)Nc2ccccc2)cc1	none (no result: DENV2 CPE rescue, Cneo AK release)
CO[C@@H]1CN(C)C(=O)c2ccc(NC(=O)C3CCC3)cc2OC[C@@H](C)N(Cc2ccc(F)cc2)C[C@H]1C	none (no result: PfHsp90 yeast 2)
O=C(Nc1ccc2c(c1)OCO2)N1C[C@@H]2N[C@H](C1)C2c1ccc(C=Cc2ccccc2)cc1 (some centres not stated)	AF4-AF9 inh 56! (no result: PfHsp90 yeast 2, Cneo AK release)
Cc1ccc(S(=O)(=O)N(C)C[C@@H]2Oc3ncc(C#Cc4ccc(C(F)(F)F)cc4)cc3C(=O)N([C@H](C)CO)C[C@@H]2C)cc1	DENV2 CPE rescue inconclusive (no result: PfHsp90 yeast 2)
COc1ccc2c3c(n(C)c2c1)[C@H](CO)N(Cc1ccccc1OC)CC31CCN(CC2CCOCC2)CC1	none (no result: PfHsp90 yeast 2, Cneo AK release)
CC(=O)c1ccc(OC2(C)CCN(Cc3ccc4ccccc4c3)C2)cc1 (configuration not stated)	DENV2 CPE rescue 117 (no result: PfHsp90 yeast 2)
CN(C)S(=O)(=O)N(CC(=O)N1CCC(Cc2ccccc2)CC1)c1ccccc1	none
COc1ccc(CNC(=O)C[C@H]2C(=O)N(c3ccccc3)C[C@@H]2Cc2ccccc2)cc1	none (no result: DENV2 CPE rescue)
CC(C)[C@H](CO)N(Cc1cccc(F)c1)c1nc(Nc2cccc(Cl)c2)c2ncn(C(C)C)c2n1	none
COc1ccc(NC(=O)Nc2ccc3c(c2)C(=O)N([C@H](C)CO)C[C@@H](C)[C@@H](CN(C)C(=O)NC2CCCCC2)OCCCC[C@H](C)O3)cc1	none (no result: PfHsp90 yeast 2)
Cc1ccc(NC(=S)Nc2ccc3cn[nH]c3c2)c(C)c1	Ecoli rRNA inh -26 (no result: PfHsp90 yeast 2, Cneo AK release)
C[C@@H]1CN([C@H](C)CO)C(=O)c2c(c3ccccc3n2C)-c2ccccc2CO[C@H]1CN(C)S(=O)(=O)c1ccc(C(F)(F)F)cc1	none (no result: PfHsp90 yeast 2, Cneo AK release)

Screening data deposited in PubChem BioAssay by Broad Institute.
